Test results from publication PMC4207575 (International Journal of Nanomedicine, 2014).
No end group written: not given here.

Design: species or system Kunming mice
Conditions: mouse, in vivo, iv, 5 mg/kg
Procedure, shortened: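 Kunming mice (10 weeks, 18–22 g), two groups of six; free or nanoparticle-loaded peptide at matched peptide dose by tail-vein injection. Tail-vein blood (20 μL) drawn at intervals into heparinized micropipettes and mixed with PBS; residue taken up in 50% acetonitrile/0.1% TFA. C18 HPLC at 40°C, water/acetonitrile (0.1% TFA) gradient, 280 nm, thymopentin internal standard; plasma calibration 0.195313–25 μg/mL, 1/x2 weighting. Noncompartmental analysis; mean ± SD.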

HSDAVFTDNYTRLRKQVAAKKYLQSIKNKRY-NH2 (C-terminus assumed) [BAY 55-9837]
AUC(0-t): 2680 ± 160 ng·h/mL | clearance: 0.733 mL/min | half-life: 19.2 ± 3.6 min
